Results as given in ChEMBL document CHEMBL1155222, “Synthesis and anticancer activity of N-bis(trifluoromethyl)alkyl-N'-thiazolyl and N-bis(trifluoromethyl)alkyl-N'-benzothiazolyl ureas” (2009).
Values belong to the compound of their own block, whether it stands above or below them.

Key:
Assay type in all cases: functional
CCRF-CEM = assay: Anticancer activity against human CCRF-CEM cells after 48 hrs by sulforhodamine B assay
Method in brief: (§1)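 NCI 60-cell-line screen. Cells grown in RPMI 1640 with 5% FBS and 2 mM L-glutamine, plated at 5000–40,000 cells/well, and preincubated 24 h at 37 °C under 5% CO2. Compounds were taken from DMSO stocks and tested at five final concentrations, 10^-4 to 10^-8 M, for 48 h. Cells were TCA-fixed, stained with 0.4% SRB, and read at 515 nm. GI50, TGI and LC50 were derived as log molar values.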

SR = assay: Anticancer activity against human SR cells after 48 hrs by sulforhodamine B assay
Method in brief: (§2)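 NCI 60-cell-line panel; cells grown in RPMI 1640 with 5% FBS and 2 mM L-glutamine, plated at 5000–40,000 cells/well and preincubated 24 h at 37 °C, 5% CO2. Compounds came from DMSO stocks diluted in medium with gentamicin and were tested at five final concentrations, 10^-4 to 10^-8 M, for 48 h. Cells were fixed with TCA, stained with SRB and read at 515 nm. GI50, TGI and LC50 were derived as log molar values.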

A549 = assay: Anticancer activity against human A549 cells after 48 hrs by sulforhodamine B assay; conditions: A549, 48 h; method in brief: as §1
EKVX = assay: Anticancer activity against human EKVX cells after 48 hrs by sulforhodamine B assay; method in brief: as §1
HOP-92 = assay: Anticancer activity against human HOP92 cells after 48 hrs by sulforhodamine B assay; conditions: HOP-92, 48 h; method in brief: as §1
NCI-H226 = assay: Anticancer activity against human NCI-H226 cells after 48 hrs by sulforhodamine B assay; conditions: NCI-H226, 48 h; method in brief: as §1
NCI-H522 = assay: Anticancer activity against human NCI-H522 cells after 48 hrs by sulforhodamine B assay; conditions: NCI-H522, 48 h; method in brief: as §1
HCC 2998 = assay: Anticancer activity against human HCC2998 cells after 48 hrs by sulforhodamine B assay; conditions: HCC 2998, 48 h; method in brief: as §1
HCT-116 = assay: Anticancer activity against human HCT116 cells after 48 hrs by sulforhodamine B assay; conditions: HCT-116, 48 h; method in brief: as §1
HCT-15 = assay: Anticancer activity against human HCT15 cells after 48 hrs by sulforhodamine B assay; conditions: HCT-15, 48 h; method in brief: as §1
HT-29 = assay: Anticancer activity against human HT-29 cells after 48 hrs by sulforhodamine B assay; conditions: HT-29, 48 h; method in brief: as §1
SF-295 = assay: Anticancer activity against human SF295 cells after 48 hrs by sulforhodamine B assay; conditions: SF-295, 48 h; method in brief: as §1
SF-539 = assay: Anticancer activity against human SF539 cells after 48 hrs by sulforhodamine B assay; conditions: SF-539, 48 h; method in brief: as §1
SNB-19 = assay: Anticancer activity against human SNB19 cells after 48 hrs by sulforhodamine B assay; conditions: SNB-19, 48 h; method in brief: as §2
SNB-75 = assay: Anticancer activity against human SNB75 cells after 48 hrs by sulforhodamine B assay; conditions: SNB-75, 48 h; method in brief: as §2
U-251 = assay: Anticancer activity against human U251 cells after 48 hrs by sulforhodamine B assay; conditions: U-251, 48 h; method in brief: as §2
LOX IMVI = assay: Anticancer activity against human LOXIMVI cells after 48 hrs by sulforhodamine B assay; method in brief: as §1
Malme-3M = assay: Anticancer activity against human MALME-3M cells after 48 hrs by sulforhodamine B assay; method in brief: as §1
M14 = assay: Anticancer activity against human M14 cells after 48 hrs by sulforhodamine B assay; conditions: M14, 48 h; method in brief: as §1
SK-MEL-2 = assay: Anticancer activity against human SK-MEL-2 cells after 48 hrs by sulforhodamine B assay; conditions: SK-MEL-2, 48 h; method in brief: as §1
SK-MEL-28 = assay: Anticancer activity against human SK-MEL-28 cells after 48 hrs by sulforhodamine B assay; conditions: SK-MEL-28, 48 h; method in brief: as §1
SK-MEL-5 = assay: Anticancer activity against human SK-MEL-5 cells after 48 hrs by sulforhodamine B assay; conditions: SK-MEL-5, 48 h; method in brief: as §1
UACC-257 = assay: Anticancer activity against human UACC257 cells after 48 hrs by sulforhodamine B assay; conditions: UACC-257, 48 h; method in brief: as §2
UACC-62 = assay: Anticancer activity against human UACC62 cells after 48 hrs by sulforhodamine B assay; conditions: UACC-62, 48 h; method in brief: as §2
IGROV-1 = assay: Anticancer activity against human IGROV1 cells after 48 hrs by sulforhodamine B assay; conditions: IGROV-1, 48 h; method in brief: as §1
OVCAR-3 = assay: Anticancer activity against human OVCAR-3 cells after 48 hrs by sulforhodamine B assay; conditions: OVCAR-3, 48 h; method in brief: as §1
OVCAR-4 = assay: Anticancer activity against human OVCAR4 cells after 48 hrs by sulforhodamine B assay; conditions: OVCAR-4, 48 h; method in brief: as §1
OVCAR-5 = assay: Anticancer activity against human OVCAR5 cells after 48 hrs by sulforhodamine B assay; conditions: OVCAR-5, 48 h; method in brief: as §1
OVCAR-8 = assay: Anticancer activity against human OVCAR8 cells after 48 hrs by sulforhodamine B assay; conditions: OVCAR-8, 48 h; method in brief: as §1
SK-OV-3 = assay: Anticancer activity against human SKOV3 cells after 48 hrs by sulforhodamine B assay; conditions: SK-OV-3, 48 h; method in brief: as §1
786-0 = assay: Anticancer activity against human 786-0 cells after 48 hrs by sulforhodamine B assay; conditions: 786-0, 48 h; method in brief: as §1
A498 = assay: Anticancer activity against human A498 cells after 48 hrs by sulforhodamine B assay; conditions: A498, 48 h; method in brief: as §1
ACHN = assay: Anticancer activity against human ACHN cells after 48 hrs by sulforhodamine B assay; method in brief: as §1
CAKI-1 = assay: Anticancer activity against human Caki1 cells after 48 hrs by sulforhodamine B assay; conditions: CAKI-1, 48 h; method in brief: as §1
RXF 393 = assay: Anticancer activity against human RXF393 cells after 48 hrs by sulforhodamine B assay; conditions: RXF 393, 48 h; method in brief: as §1
SN12C = assay: Anticancer activity against human SN12C cells after 48 hrs by sulforhodamine B assay; method in brief: as §2
UO-31 = assay: Anticancer activity against human UO31 cells after 48 hrs by sulforhodamine B assay; conditions: UO-31, 48 h; method in brief: as §2
PC-3 = assay: Anticancer activity against human PC3 cells after 48 hrs by sulforhodamine B assay; conditions: PC-3, 48 h; method in brief: as §1
DU-145 = assay: Anticancer activity against human DU145 cells after 48 hrs by sulforhodamine B assay; conditions: DU-145, 48 h; method in brief: as §1
MCF7 = assay: Anticancer activity against human MCF7 cells after 48 hrs by sulforhodamine B assay; conditions: MCF7, 48 h; method in brief: as §1
NCI/ADR-RES = assay: Anticancer activity against human NCI/ADR-RES cells after 48 hrs by sulforhodamine B assay; method in brief: as §1
[1] = Anticancer activity against human Hs 578T cells after 48 hrs by sulforhodamine B assay; method in brief: as §1
MDA-MB-435 = assay: Anticancer activity against human MDA-MB-435 cells after 48 hrs by sulforhodamine B assay; conditions: MDA-MB-435, 48 h; method in brief: as §1
MDA-N = assay: Anticancer activity against human MDA-N cells after 48 hrs by sulforhodamine B assay; method in brief: as §1
BT-549 = assay: Anticancer activity against human BT549 cells after 48 hrs by sulforhodamine B assay; conditions: BT-549, 48 h; method in brief: as §1

SMILES: CNC(=O)Nc1ccccc1
- GI50 (CCRF-CEM): 100 µM
- GI50 (SR): 100 µM
- GI50 (A549): 100 µM
- GI50 (EKVX): 100 µM
- GI50 (HOP-92): 100 µM
- GI50 (NCI-H226): 100 µM
- GI50 (NCI-H522): 100 µM
- GI50 (HCC 2998): 100 µM
- GI50 (HCT-116): 100 µM
- GI50 (HCT-15): 100 µM
- GI50 (HT-29): 100 µM
- GI50 (SF-295): 100 µM
- GI50 (SF-539): 100 µM
- GI50 (SNB-19): 100 µM
- GI50 (SNB-75): 74.1 µM
- GI50 (U-251): 100 µM
- GI50 (LOX IMVI): 100 µM
- GI50 (Malme-3M): 100 µM
- GI50 (M14): 100 µM
- GI50 (SK-MEL-2): 100 µM
- GI50 (SK-MEL-28): 100 µM
- GI50 (SK-MEL-5): 100 µM
- GI50 (UACC-257): 100 µM
- GI50 (UACC-62): 100 µM
- GI50 (IGROV-1): 100 µM
- GI50 (OVCAR-3): 100 µM
- GI50 (OVCAR-4): 100 µM
- GI50 (OVCAR-5): 100 µM
- GI50 (OVCAR-8): 100 µM
- GI50 (SK-OV-3): 100 µM
- GI50 (786-0): 100 µM
- GI50 (A498): 100 µM
- GI50 (ACHN): 100 µM
- GI50 (CAKI-1): 100 µM
- GI50 (RXF 393): 100 µM
- GI50 (SN12C): 100 µM
- GI50 (UO-31): 100 µM
- GI50 (PC-3): 100 µM
- GI50 (DU-145): 100 µM
- GI50 (MCF7): 100 µM
- GI50 (NCI/ADR-RES): 100 µM
- GI50 [1]: 100 µM
- GI50 (MDA-MB-435): 100 µM
- GI50 (MDA-N): 100 µM
- GI50 (BT-549): 100 µM

- GI50 (CCRF-CEM): 23.4 µM
- GI50 (A549): 15.8 µM
- GI50 (NCI-H226): 15.8 µM
- GI50 (NCI-H522): 17 µM
- GI50 (HCC 2998): 19.1 µM
- GI50 (HCT-116): 18.2 µM
- GI50 (HCT-15): 17.8 µM
- GI50 (HT-29): 19.5 µM
- GI50 (U-251): 17.4 µM
- GI50 (SK-MEL-2): 15.8 µM
- GI50 (SK-MEL-28): 17.8 µM
- GI50 (SK-MEL-5): 17.8 µM
- GI50 (OVCAR-3): 16.6 µM
- GI50 (OVCAR-4): 18.6 µM
- GI50 (OVCAR-5): 19.5 µM
- GI50 (OVCAR-8): 18.2 µM
- GI50 (SK-OV-3): 17.8 µM
- GI50 (786-0): 20 µM
- GI50 (ACHN): 18.2 µM
- GI50 (PC-3): 18.2 µM
- GI50 (DU-145): 18.6 µM
- GI50 (MCF7): 15.8 µM
- GI50 (MDA-MB-435): 20 µM
- GI50 (BT-549): 18.2 µM
SMILES: CCC(NC(=O)Nc1nc2ccccc2s1)(C(F)(F)F)C(F)(F)F
- GI50 (SR): 17 µM
- GI50 (EKVX): 17 µM
- GI50 (HOP-92): 19.1 µM
- GI50 (SF-295): 17 µM
- GI50 (SF-539): 18.2 µM
- GI50 (SNB-19): 20.9 µM
- GI50 (SNB-75): 1.45 µM
- GI50 (LOX IMVI): 18.2 µM
- GI50 (Malme-3M): 15.5 µM
- GI50 (M14): 18.6 µM
- GI50 (UACC-257): 20 µM
- GI50 (UACC-62): 15.5 µM
- GI50 (IGROV-1): 17 µM
- GI50 (A498): 13.5 µM
- GI50 (CAKI-1): 19.1 µM
- GI50 (RXF 393): 17.4 µM
- GI50 (SN12C): 16.2 µM
- GI50 (UO-31): 4.68 µM
- GI50 (NCI/ADR-RES): 19.5 µM
- GI50 [1]: 21.4 µM
- GI50 (MDA-N): 18.6 µM
